Drawing on ChEMBL document CHEMBL1156797, “Synthesis and antiplasmodial activity of new indolone N-oxide derivatives” (J Med Chem, 2010), this text covers CC50, ED50 and Activity for one compound.

The structures appear in SMILES notation.

Data set [1] can be described thus: Cytotoxicity against human MCF7 cells after 48 hrs by MTT assay. The format is cell-based.
The nature of data set [2]: Cytotoxicity against human KB cells after 72 hrs by alamar blue assay. The format is cell-based. The procedure, abridged: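 KB cells were seeded at 4×10^4 cells/mL in RPMI 1640 with 10% heat-inactivated FCS and left 24 h at 37 °C, 5% CO2. A dilution series was added in triplicate for 72 h, then AlamarBlue for 2–4 h. Fluorescence was read at ex 530/em 585 nm, with podophyllotoxin as positive control and values from curve fitting.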

For data set [3], the system named is Plasmodium berghei. The experiment in a line: Antimalarial activity against Plasmodium berghei NK65 infected Swiss mice (Mus musculus) assessed as reduction in parasitemia treated intraperitoneally for 3 days measured on day 4. Conditions: NK65, ip.
For data set [4], the system named is Plasmodium berghei. The experiment in a line: Antimalarial activity against Plasmodium berghei NK65 infected Swiss mice (Mus musculus) assessed as reduction in parasitemia at 10 mg/kg, intraperitoneally after 3 days measured on day 4. Set-up: scale not given: the % may be the effect or the level left. Conditions: route intraperitoneal.

Compound `CCN(CC)CCCC(C)Nc1ccnc2cc(Cl)ccc12` (centres undefined) [CHLOROQUINE] had a CC50 at 48 h in data set [1] of 19.4 µM. Moreover, the midpoint of cytotoxicity in data set [2], the CC50 at 72 h, lay at 44 µM. Also, the ED50 in data set [3] came to 3 mg/kg. In addition, the Activity in data set [4] is on record as 100%.
